# Compounds with a hit are over-represented: about 3.8% of the library has one in this group of screens.
# T cell HTS = T cell immune modulation candidate; AID 2052; response (vesicle binding), % at 7 µM; hit rate 0.068% among 330,000; 2C CD8+ T cell-vesicle binding, flow cytometry; hits give low values;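 active means response, share of CD8 T cells binding vesicles, and their 90th percentile fluorescence all below set limits, cut at about 80% in these data, passing the limit was not always enough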;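 further: values below 100% mean blocked vesicle binding to the CD8+ T cells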
#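 Benchmarks: naked versus QL9-loaded vesicles / Assay system: purified 2C TCR transgenic mouse naive CD8+ T cells / Technique: high-throughput flow cytometry with anti-B7-1 and anti-CD8 staining / Timing: Cell–vesicle co-incubation 1.5 h at 37 °C, staining 20 min on ice / Read-out: percent CD8+ FL2 mean versus row control / Probe or stimulus: QL9-loaded Drosophila micro-vesicles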
# MPTP inh = permeability transition pore inhibition; isolated mouse mitochondria, Ca2+ swelling absorbance, 30 min; inhibition, % at 10 µM; hit rate 1.4% among 360,000; AID 602449;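 active means inhibition of 50% or more, scaled per plate between neutral and stimulator controls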;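 further: 0% = DMSO wells given calcium and 100% = 1 mM EGTA wells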
# Exocytosis inh = lytic granule exocytosis inhibition; TALL-104 LAMP-1 surface exposure, flow cytometry; cells stimulated with thapsigargin and PMA; inhibition, % at 10 µM; hit rate 0.66% among 360,000;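 active means inhibition above about 55%, limit read from the data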
# rCAG binder = r(CAG) repeat RNA binding. hit rate 1.3% among 370,000. TO-PRO-1 dye displacement fluorescence. inhibition, % at 3 µM;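 active means inhibition above the plate cutoff, the mean of all test compounds on that plate plus 3 SD, cut at about 35% in these data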;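 further: 0% = DMSO alone and 100% = 100 µM mitoxantrone as full dye displacement; higher means more dye released from RNA so lower well fluorescence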
# B2AR ag = agonists of human beta-2 adrenergic receptor inducing internalization; P07550; Am2.2-beta2AR cells, FAP receptor internalization, flow cytometry; response, % (no concentration beside the values); hit rate 0.43% among 340,000;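 active means response above a set limit, near 3 SD of response in nonfluorescent compounds, cut at about 42% in these data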
# Target sequence (P07550 whole entry, looked up): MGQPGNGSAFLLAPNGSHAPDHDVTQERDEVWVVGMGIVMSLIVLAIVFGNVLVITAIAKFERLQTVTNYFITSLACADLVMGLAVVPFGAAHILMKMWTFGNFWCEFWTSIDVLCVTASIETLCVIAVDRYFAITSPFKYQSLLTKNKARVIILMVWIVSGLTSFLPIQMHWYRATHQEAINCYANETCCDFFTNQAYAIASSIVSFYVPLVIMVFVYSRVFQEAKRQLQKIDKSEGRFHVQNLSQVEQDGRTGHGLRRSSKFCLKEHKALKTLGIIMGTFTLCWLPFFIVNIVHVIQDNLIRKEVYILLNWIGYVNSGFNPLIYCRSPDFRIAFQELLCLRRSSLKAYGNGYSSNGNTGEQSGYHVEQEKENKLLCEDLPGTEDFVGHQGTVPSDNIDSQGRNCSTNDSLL
# V-ATPase pHluor = regulators of yeast V-ATPase proton transport; response, % at 10 µM; S. cerevisiae, pHLuorin cytosolic pH fluorescence; hit rate 0.37% among 350,000; in the data active means response mostly above about 7.3%, no sharp cut-off; inactive means mostly below about 5.4%; further: actives read high
# The depositor's hits bear a star; i = inactive; . = no result given.
SMILES,T cell HTS,MPTP inh,Exocytosis inh,rCAG binder,B2AR ag,V-ATPase pHluor
CCCCN1C(=O)C(=O)N(CC(=O)N2CCN(c3ccccc3)CC2)C1=O,350,0,-1,0,1,-1
CC1(C)Cc2c(C#N)c(NC3CCCCC3)nc(-c3ccco3)c2CO1,0.0*,-1,4,.,13,1
CN1CCN(C(=O)CCCN2C(=O)/C(=C/c3ccccc3)SC2=S)CC1,175,-1,61*,1,-15,-2
CCCCn1c(NC(=O)c2ccc(F)cc2)c(C#N)c2nc3ccccc3nc21,226,.,.,.,.,.
O=C(CCc1ccccc1-c1ccccc1CCNC(=O)c1ccccc1)NCc1ccccc1,.,.,.,1,.,.
Cc1cc(Br)cc(C=Nc2ccc(N3CCOCC3)cc2)c1O,519,1,74*,1,6,-2
Cc1ccccc1Nc1nc(NCc2ccco2)c2ccccc2n1,311,41,82*,5,10,-5
Cc1cc2nc(-c3ccccc3)c(Cc3cccc(Cl)c3)n2c(C)c1Br,.,1,-1,52*,.,.
COc1cc(Br)c(/C=C/c2ccc3cccc(O)c3n2)cc1OC,726,0,-3,14,5,2
Cc1ccc(OC2CCN(C(=O)[C@@H](Cc3ccccc3)NC(=O)[C@H]3O[C@@H](n4ccc(=O)[nH]c4=O)[C@H](O)[C@@H]3O)CC2)cc1,.,.,.,2,.,.
CCCc1c(C)[nH]c2ccc(C(=O)O)cc2c1=S,.,2,-3,45*,-1,1
CCCc1cc(=O)oc2cc(OCC(=O)N(C)C)c(Cl)cc12,222,8,-1,3,21,26*
CCC(C(=O)OCC(=O)N1C(C)CCCC1C)c1ccccc1 (stereo not drawn),215,0,-9,-10,.,284*
COc1ccc(C(=O)C(=O)N2CCN(C(=O)c3ccccc3C(F)(F)F)CC2)cc1OC,.,.,.,-2,.,.
Cc1cccc(CS(=O)(=O)c2nnc([C@H](Cc3ccccc3)NC(=O)OC(C)(C)C)o2)c1,312,1,34,.,61*,4
O=C(CN1C(=O)C2(OCCCO2)c2ccccc21)NCc1ccc2ccccc2c1,.,.,.,4,.,.
OCCNCc1cc(Br)ccc1OCc1ccccc1Cl,385,3,0,7,11,-4
C[C@H]1C2CC(OC(=O)Nc3cccc(C(F)(F)F)c3)C(C2)[C@H]2CCCCN21 (stereo partly drawn),.,.,.,-1,.,.
CC(C)c1ccc(NC(=O)c2csnn2)cc1,284,-2,-2,-3,2,-4
COc1cccc(N2CCN(CC(=O)NCc3c(F)cccc3F)CC2)c1,.,.,.,-2,.,.
O=C1CCCc2oc3c(cc(NS(=O)(=O)c4ccc5c6c(cccc46)C(=O)N5)c4ccccc43)c21,324,3,0,46*,-15,2
Nc1nc(-c2ccc(Cl)cc2)nn1C(=O)c1cccnc1,445,0,3,0,-7,20*
CCOc1ccc2[nH]c3c(NCCN(C)C)ncnc3c2c1,272,0,-13,9,-2,2
Cc1cc(C(=O)OCC(=O)NC2CCCC2)c2ccccc2n1,.,-1,0,-3,-1,9
CSc1nc(C)c(C(=O)C[n+]2ccc(C)cc2)cc1C#N,838,0,76*,1,3,-3
SMILES,T cell HTS,MPTP inh,Exocytosis inh,rCAG binder,B2AR ag,V-ATPase pHluor
Cc1cc(=O)c2cc3nc(-c4cccnc4)oc3c(Br)c2o1,0.0*,.,.,.,.,.
O=C1CC(=C(c2ccccc2)c2ccccc2)C(=O)N1CCCCN1CCN(c2ccccc2)CC1,221,7,58*,-2,13,-2
CCC(C)Nc1nc(C)nc2c1nnn2Cc1ccccc1 (stereo not drawn),.,.,.,-1,.,.
O=C(COc1ccc2c3c(c(=O)oc2c1)CCCC3)NC(Cc1ccc(Cl)cc1)C(=O)O (stereo not drawn),346,0,-5,38*,-9,-1
Cc1ccc(C2CC(c3ccccc3)=NN2C(=S)Nc2ccccc2)o1 (stereo not drawn),389,-8,97*,6,-17,4
C[C@H]1C2CC(OC(=O)Nc3ccccc3C(F)(F)F)C(C2)[C@H]2CCCCN21 (stereo partly drawn),.,.,.,7,.,.
CCCCc1nc2cc(C(=O)N(C)CCc3cn[nH]c3)ccc2o1,429,-1,5,-2,5,15*
CC(=O)Oc1ccc(C(=O)Nc2ccccc2NC(=O)c2ccc(OC(C)=O)cc2)cc1,143,0,58*,-1,8,-4
Cc1cc(NS(=O)(=O)c2ccc(NC(=O)CSc3nnc(-c4ccncc4)n3-c3ccccc3)cc2)nc(C)n1,.,.,.,10,.,.
COCc1cc(N2CCNC[C@@H]2C)ccc1N1CCN(Cc2ccccc2)[C@H](C)C1,.,.,.,5,.,.
COCC(=O)N[C@@H]1C[C@@H]2O[C@H](CO)CC[C@@H]2O[C@@H]1CCc1ccc(-c2ccccc2)cc1,.,.,.,1,.,.
C/C(=N\Nc1cc(-c2ccccc2)nc(-c2ccc(Br)cc2)n1)c1cccc(N)c1,291,4,-1,43*,5,0
S=C(Nc1ccc(Cl)cc1Cl)Nc1ccccc1Oc1ccccc1,297,34,-1,.,-9,1
O=C1C=CC(=O)N1c1ccc2c(c1)Cc1cc(F)ccc1-2,.,0,29,2,4,17*
CC1/C(=N/O)CC(c2ccco2)NC1c1ccco1 (stereo not drawn),366,1,-1,-1,2,3
N#CC1=C(c2ccccc2)/C(=C/c2ccccc2)OC1=O,314,3,66*,7,36,8
NS(=O)(=O)c1ccc(CCNC(=O)C(=O)c2c[nH]c3ccccc23)cc1,814,0,-5,13,56*,-1
COc1ccc2nc(NC(=O)Nc3ccccc3)sc2c1,560,4,-2,43*,-8,2
O=C(NC1CCCCC1)C(c1cccc2ccccc12)n1c(=O)c(-c2ccco2)nc2ccccc21 (stereo not drawn),.,-1,4,35*,.,.
NC(=S)NNc1ccc(Cl)c(Cl)c1,291,3,68*,0,0,3

# High-throughput results deposited in PubChem by several laboratories.
